# In ChEMBL document CHEMBL1687722, “Mode of action of Ranbezolid against staphylococci and structural modeling studies of its interaction with ribosomes” (Antimicrob Agents Chemother, 2009):
# Activity calls are given as the source filed them. The rule behind the calls is not given here.
# How the values were obtained:
# Staphylococcus aureus [1] = experiment: Inhibition of RNA synthesis in Staphylococcus aureus ATCC 25923 assessed as incorporation of [3H]uridine at 2 ug/ml by liquid scintillation counter; format: functional, organism-based
# How it was run: (§1)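 Whole-cell macromolecular synthesis. Cells grown in MHB to early log phase (OD600 0.3) were given a labelled precursor: [3H]thymidine, [3H]uridine or [3H]N-acetylglucosamine at 1 µCi/ml, or [14C]isoleucine or [14C]acetate at 0.1 µCi/ml. Drug was added 5 min later. Macromolecules were precipitated with ice-cold TCA (5% final), filtered, dried overnight at 37°C and counted by scintillation. A pathway-specific antibiotic was run as positive control.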
# Staphylococcus aureus [2] = experiment: Bacteriostatic activity against Staphylococcus aureus ATCC 25923 at 8 times MIC after 30 hrs by time-kill analysis; format: functional, organism-based
# [3] = test system: Staphylococcus epidermidis; experiment: Inhibition of DNA synthesis in Staphylococcus epidermidis ATCC 23760 assessed as incorporation of [3H]thymidine at 2 ug/ml by liquid scintillation counter; format: functional, organism-based; how it was run: as §1
# [4] = test system: Staphylococcus epidermidis; experiment: Inhibition of protein synthesis in Staphylococcus epidermidis ATCC 23760 assessed as incorporation of [14C]isoleucine at 2 ug/ml by liquid scintillation counter; format: functional, organism-based; how it was run: as §1
# [5] = test system: Staphylococcus epidermidis; experiment: Bacteriostatic activity against Staphylococcus epidermidis ATCC 23760 at 4 X MIC after 24 hrs by time-kill analysis; format: functional, organism-based
# [6] = test system: Staphylococcus epidermidis; experiment: Inhibition of RNA synthesis in Staphylococcus epidermidis ATCC 23760 assessed as incorporation of [3H]uridine at 2 ug/ml by liquid scintillation counter; format: functional, organism-based; how it was run: as §1
# Staphylococcus aureus [7] = experiment: Inhibition of DNA synthesis in Staphylococcus aureus ATCC 25923 assessed as incorporation of [3H]thymidine at 2 ug/ml by liquid scintillation counter; format: functional, organism-based; how it was run: as §1
# [8] = Inhibition of ribosomal activity in Escherichia coli S30 by coupled transcription/translation assay; format: subcellular, Ribosome
# How it was run: (§2)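 Cell-free coupled transcription/translation of a luciferase gene, using E. coli S30 extract (bacterial) or a TNT kit (mammalian ribosomes). Percent inhibition of luciferase activity across a range of drug concentrations was calculated relative to the no-drug control.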
# [9] = test system: Staphylococcus epidermidis; experiment: Antimicrobial activity against Staphylococcus epidermidis ATCC 23760 by microdilution method; format: functional
# How it was run: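 MIC determined by broth microdilution in the course of the macromolecular synthesis work; cultures grown in Mueller-Hinton broth.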
# [10] = test system: Staphylococcus epidermidis; experiment: Induction of bacterial membrane damage in Staphylococcus epidermidis ATCC 23760 at 4 ug/mL by BacLight assay; format: functional, organism-based
# How it was run: (§3)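 BacLight membrane integrity. Mid-log MHB cultures (OD600 0.5–0.6) were washed and resuspended in water, then exposed to drug at 1–8 µg/ml for 15–30 min at room temperature (25°C) with shaking. Cells were washed, set to OD670 0.325 and stained with Syto 9/propidium iodide for 15 min in the dark. The Syto 9 (480/500 nm) to PI (490/635 nm) fluorescence ratio was compared with untreated controls. Valinomycin and CCCP served as positive controls.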
# Ribosome = experiment: Inhibition of mammalian ribosomal activity by coupled transcription/translation assay; format: subcellular; how it was run: as §2
# Staphylococcus aureus [11] = experiment: Inhibition of protein synthesis in Staphylococcus aureus ATCC 25923 assessed as incorporation of [14C]isoleucine at 2 ug/ml by liquid scintillation counter; format: functional, organism-based; how it was run: as §1
# Staphylococcus aureus [12] = experiment: Induction of bacterial membrane damage in Staphylococcus aureus ATCC 25923 at 4 ug/mL by BacLight assay; format: functional, organism-based; how it was run: as §3
# [13] = test system: Staphylococcus epidermidis; experiment: Inhibition of lipid synthesis in Staphylococcus epidermidis ATCC 23760 assessed as incorporation of [14C]acetate at 2 ug/ml after 60 mins by liquid scintillation counter; format: functional, organism-based; how it was run: as §1
# [14] = test system: Staphylococcus epidermidis; experiment: Inhibition of cell wall synthesis in Staphylococcus epidermidis ATCC 23760 assessed as incorporation of [3H]N-acetylglucosamine at 2 ug/ml after 60 mins by liquid scintillation counter; format: functional, organism-based; how it was run: as §1
# [15] = test system: Staphylococcus epidermidis; experiment: Induction of bacterial membrane damage in Staphylococcus epidermidis ATCC 23760 at 15 uM by BacLight assay; format: functional
# How it was run: (§4)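 Mid-log cells (overnight MHB culture at 37°C, diluted 1:100, grown to OD600 0.5–0.6) washed in water, diluted 1:20 into water containing compound, shaken 15–30 min at room temperature (25°C). Washed, adjusted to OD670 0.325, stained with BacLight reagent (3 µl/ml) for 15 min in the dark. Syto 9 (480/500 nm)/propidium iodide (490/635 nm) fluorescence ratio expressed versus control; <40% of control indicates membrane damage.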
# Staphylococcus aureus [16] = experiment: Induction of bacterial membrane damage in Staphylococcus aureus ATCC 25923 at 15 uM by BacLight assay; format: functional; how it was run: as §4
# [17] = test system: Staphylococcus epidermidis; experiment: Induction of bacterial membrane damage in Staphylococcus epidermidis ATCC 23760 at 100 uM by BacLight assay; format: functional; how it was run: as §4
# Staphylococcus aureus [18] = experiment: Induction of bacterial membrane damage in Staphylococcus aureus ATCC 25923 at 100 uM by BacLight assay; format: functional; how it was run: as §4
# Staphylococcus aureus [19] = experiment: Antimicrobial activity against Staphylococcus aureus ATCC 25923 by microdilution method; format: functional
# [20] = test system: Staphylococcus epidermidis; experiment: Induction of bacterial membrane damage in Staphylococcus epidermidis ATCC 23760 at 2 to 8 ug/mL by BacLight assay; format: functional, organism-based; how it was run: as §3
# [21] = test system: Staphylococcus epidermidis; experiment: Induction of bacterial membrane damage in Staphylococcus epidermidis ATCC 23760 at 2 ug/mL by BacLight assay relative to untreated control; format: functional; how it was run: as §3
# Staphylococcus aureus [22] = experiment: Bactericidal activity against Staphylococcus aureus ATCC 25923 at 16 ug/ml by time-kill analysis; format: functional, organism-based
# [23] = test system: Staphylococcus epidermidis; experiment: Bactericidal activity against Staphylococcus epidermidis ATCC 23760 at 4 ug/ml after 6 hrs by time-kill analysis; format: functional, organism-based
# Staphylococcus aureus [24] = experiment: Inhibition of RNA synthesis in Staphylococcus aureus ATCC 25923 assessed as incorporation of [3H]uridine at 1 ug/ml by liquid scintillation counter; format: functional, organism-based; how it was run: as §1
# [25] = Ratio of IC50 for mammalian ribosomal activity to ribosomal activity in Escherichia coli S30 by coupled transcription/translation assay; format: subcellular; conditions: Ribosome
# [26] = test system: Staphylococcus epidermidis; experiment: Induction of bacterial membrane damage in Staphylococcus epidermidis ATCC 23760 at 1 ug/mL by BacLight assay relative to untreated control; format: functional, organism-based; how it was run: as §3
# [27] = test system: Staphylococcus epidermidis; experiment: Bactericidal activity against Staphylococcus epidermidis ATCC 23760 at 8 ug/ml after 4 hrs by time-kill analysis; format: functional, organism-based
# Staphylococcus aureus [28] = experiment: Inhibition of DNA synthesis in Staphylococcus aureus ATCC 25923 assessed as incorporation of [3H]thymidine at 1 ug/ml by liquid scintillation counter; format: functional, organism-based; how it was run: as §1
# Staphylococcus aureus [29] = experiment: Inhibition of protein synthesis in Staphylococcus aureus ATCC 25923 assessed as incorporation of [14C]isoleucine at 1 ug/ml by liquid scintillation counter; format: functional, organism-based; how it was run: as §1
# [30] = test system: Staphylococcus epidermidis; experiment: Inhibition of lipid synthesis in Staphylococcus epidermidis ATCC 23760 assessed as incorporation of [14C]acetate at 1 ug/ml after 60 mins by liquid scintillation counter; format: functional, organism-based; how it was run: as §1
# [31] = test system: Staphylococcus epidermidis; experiment: Inhibition of DNA synthesis in Staphylococcus epidermidis ATCC 23760 assessed as incorporation of [3H]thymidine at 1 ug/ml by liquid scintillation counter; format: functional, organism-based; how it was run: as §1
# [32] = test system: Staphylococcus epidermidis; experiment: Bactericidal activity against Staphylococcus epidermidis ATCC 23760 by time-kill analysis; format: functional
# [33] = test system: Staphylococcus epidermidis; experiment: Inhibition of RNA synthesis in Staphylococcus epidermidis ATCC 23760 assessed as incorporation of [3H]uridine at 1 ug/ml by liquid scintillation counter; format: functional, organism-based; how it was run: as §1
# [34] = test system: Staphylococcus epidermidis; experiment: Inhibition of cell wall synthesis in Staphylococcus epidermidis ATCC 23760 assessed as incorporation of [3H]N-acetylglucosamine at 1 ug/ml after 60 mins by liquid scintillation counter; format: functional, organism-based; how it was run: as §1
# [35] = test system: Staphylococcus epidermidis; experiment: Inhibition of protein synthesis in Staphylococcus epidermidis ATCC 23760 assessed as incorporation of [14C]isoleucine at 1 ug/ml by liquid scintillation counter; format: functional, organism-based; how it was run: as §1
smiles,measurement,setting,value
CC(=O)NC[C@H]1CN(c2ccc(N3CCOCC3)c(F)c2)C(=O)O1 [LINEZOLID],inhibition,Staphylococcus aureus [1],inactive
same,Activity,Staphylococcus aureus [2],Active
same,inhibition,[3],inactive
same,inhibition,[4],Active
same,Activity,[5],Active
same,inhibition,[6],inactive
same,inhibition,Staphylococcus aureus [7],inactive
same,IC50,[8],0.1 mM
same,MIC,[9],2 µg/mL
same,Activity,[10],inactive
same,IC50,Ribosome,11.9 mM
same,inhibition,Staphylococcus aureus [11],Active
same,Activity,Staphylococcus aureus [12],inactive
same,inhibition,[13],Active
same,inhibition,[14],Active
N#CC(C#N)=NNc1cccc(Cl)c1 [CARBONYL CYANIDE M-CHLOROPHENYLHYDRAZONE],Activity,[15],<40%
same,Activity,Staphylococcus aureus [16],<40%
CC(C)[C@@H]1NC(=O)[C@H](C)OC(=O)[C@@H](C(C)C)NC(=O)[C@@H](C(C)C)OC(=O)[C@H](C(C)C)NC(=O)[C@H](C)OC(=O)[C@@H](C(C)C)NC(=O)[C@@H](C(C)C)OC(=O)[C@H](C(C)C)NC(=O)[C@H](C)OC(=O)[C@@H](C(C)C)NC(=O)[C@@H](C(C)C)OC1=O [VALINOMYCIN],Activity,[17],<40%
same,Activity,Staphylococcus aureus [18],<40%
CC(=O)NC[C@H]1CN(c2ccc(N3CCN(Cc4ccc([N+](=O)[O-])o4)CC3)c(F)c2)C(=O)O1 [RANBEZOLID],Activity,Staphylococcus aureus [2],Active
same,MIC,Staphylococcus aureus [19],1 µg/mL
same,Activity,[20],Active
same,Activity,[21],50%
same,Activity,Staphylococcus aureus [22],Active
same,Activity,[23],Active
same,inhibition,Staphylococcus aureus [24],inactive
same,Ratio,[25],865
same,Activity,[26],inactive
same,Activity,[27],Active
same,IC50,[8],0.017 mM
same,inhibition,Staphylococcus aureus [28],inactive
same,MIC,[9],1 µg/mL
same,Activity,[10],Active
same,IC50,Ribosome,14.7 mM
same,inhibition,Staphylococcus aureus [29],Active
same,inhibition,[30],Active
same,Activity,Staphylococcus aureus [12],inactive
same,inhibition,[31],inactive
same,Activity,[32],99.9%
same,inhibition,[33],inactive
same,inhibition,[34],Active
same,inhibition,[35],Active
